A selection: hits, their analogues and other compounds. The true share with any hit is near 2.5%.
Env fusion inh: HIV envelope-mediated fusion inhibition; HeLa-JRFL Env/CEM21 cell fusion, luciferase; 1.1% of 360,000 active; AID 651610; inhibition, % at 12.3 µM;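 active = mean replicate inhibition score of at least 50 and every replicate individually at or above 50; inconclusive = only one of the two criteria met; inactive = mean below 50 and not all replicates reaching 50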
Glyco luc inh: blocks N-linked glycosylation in D54 reporter cells; D54 ERlucT glycosylation luciferase reporter, 24 h; percent of 100 nM tunicamycin response; reporter increase, % at 12.5 µM; 0.23% of 360,000 active;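 active = mean luciferase reporter signal, scaled so untreated is 0 and the glycosylation-blocking control 100, at or above a set limit in every replicate; inconclusive = mean reaches the limit but not every replicate does; inactive = mean below the limit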;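 note: luciferase carries N-glycosylation sites so blocking glycosylation raises the light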
PAX8 inh HTS: inhibitors of PAX8 transcriptional activity in RMG-I cells; RMG-I TPO-luciferase reporter, SteadyGlo, 24 h; inhibition, % at 12.6 µM; 1.2% of 360,000 active;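 active = mean replicate inhibition at least 60% with every replicate also reaching 60%; inconclusive = only one of the two criteria is met; inactive = mean below 60% and not all replicates reaching 60%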;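 note: luciferase light reporting Pax8 driven TPO promoter activity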
MLL AF4-AF9 inh: inhibitors of human MLL-AF4/AF9 interaction. P42568. AlphaScreen, biotin-AF4 peptide binding to FLAG-AF9. inhibition, % at 10 µM. 0.47% of 350,000 active;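 active = every replicate reaching a set inhibition limit, whatever the replicate mean, cut at about 25% in these data; inconclusive = mean inhibition reaches that limit but some replicates miss it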
Target sequence (P42568 whole entry, looked up): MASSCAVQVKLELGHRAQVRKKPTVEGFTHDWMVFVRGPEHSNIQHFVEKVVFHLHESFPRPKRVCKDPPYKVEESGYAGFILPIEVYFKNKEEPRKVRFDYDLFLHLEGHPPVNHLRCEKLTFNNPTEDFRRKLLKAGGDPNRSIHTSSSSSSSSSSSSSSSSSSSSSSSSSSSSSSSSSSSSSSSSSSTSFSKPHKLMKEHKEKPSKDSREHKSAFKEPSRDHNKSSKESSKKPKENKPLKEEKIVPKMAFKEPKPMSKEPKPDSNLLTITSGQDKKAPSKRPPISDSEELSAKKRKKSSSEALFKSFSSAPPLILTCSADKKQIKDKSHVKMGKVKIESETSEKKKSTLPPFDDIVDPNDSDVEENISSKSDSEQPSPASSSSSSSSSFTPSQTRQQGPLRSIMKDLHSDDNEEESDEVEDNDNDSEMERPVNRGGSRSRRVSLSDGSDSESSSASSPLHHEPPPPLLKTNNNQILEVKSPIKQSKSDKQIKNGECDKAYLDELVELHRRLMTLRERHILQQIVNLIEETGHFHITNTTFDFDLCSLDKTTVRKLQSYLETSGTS
FN deposition inh: fibronectin deposition inhibition. inhibition, % at 12.6 µM. 0.086% of 350,000 active. AH1F fibroblasts, Alexa488-fibronectin deposition fluorescence, overnight. AID 743247;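 active = mean inhibition across replicates of 30% or more, regardless of how many single replicates reach that level; inconclusive = mean under 30% yet at least half of replicates reach 30%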
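Measured by – fluorescence 485/525 nm · System – AH1F fibroblast monolayer, labelled fibronectin deposition · Amount – 10000 cells per well · Buffer or medium – serum-reduced DMEM (2% serum) · Doses – single dose, pinned · Also added – fluorescent fibronectin at 24 nM final · Schedule – 1 h cell attachment, overnight exposure to compound and label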
EWS-Fli block: blocks EWS/Fli oncoprotein-driven transcription | A673 NR0B1-luciferase reporter, viability-normalised | inhibition, % at 12.6 µM | 0.67% of 350,000 active | AID 651661;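 active = mean inhibition of at least 50% after viability correction, with every replicate also passing that limit; inconclusive = mean reaches 50% but only one of two replicates passes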;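 note: firefly luciferase signal divided by Alamar Blue viability fluorescence both relative to DMSO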
Of the large screens only hits and unclear results are named; the others gave an inactive call.

C=C1C(=O)C23C(O)C1CCC2C12COC3(O)C(O)C1C(C)(C)CCC2O (stereo not given)	EWS-Fli block 68 (no result: Env fusion inh, PAX8 inh HTS, FN deposition inh)
O=C(Nc1ccc(F)cc1)N1CC(=O)N2[C@@H](CO)[C@@H](c3ccc(C#Cc4ccc(F)cc4)cc3)[C@@H]2C1	PAX8 inh HTS 119 (no result: Env fusion inh, Glyco luc inh)
N#C[C@H]1[C@@H](c2ccccc2/C=C/c2ccccc2)[C@@H](CO)N1S(=O)(=O)c1ccccc1	none (no result: Env fusion inh, Glyco luc inh)
CCCCCn1c(=O)[nH]c2cc(C(=O)N3CCN(Cc4ccc5c(c4)OCO5)CC3)ccc2c1=O	Env fusion inh 67.2 (no result: MLL AF4-AF9 inh, EWS-Fli block)
COc1cccc(CN2CC3(C2)[C@H](c2ccccc2)[C@@H](CO)N3Cc2cccc(OC)c2)c1	none (no result: Env fusion inh, Glyco luc inh, PAX8 inh HTS, MLL AF4-AF9 inh, EWS-Fli block)
CCC(O)(CC)C(=O)NN(C(=O)Nc1csc2c1CCCC2)c1ccccc1	Env fusion inh 62.1 (no result: MLL AF4-AF9 inh, EWS-Fli block)
C[C@@H]1CCCCO[C@H](CN(C)CC2CCCCC2)[C@H](C)CN([C@@H](C)CO)C(=O)c2cc(NS(=O)(=O)c3ccc(F)cc3)ccc2O1	EWS-Fli block 67 (no result: Glyco luc inh, FN deposition inh)
CNC(=O)C[C@@H]1CC[C@@H]2[C@H](COc3ccc(NC(=O)Cc4cccs4)cc3C(=O)N2C)O1	none (no result: Glyco luc inh, MLL AF4-AF9 inh)
CCn1c([N+](=O)[O-])nc2c1c(=O)[nH]c(=O)n2C	PAX8 inh HTS 69.2
O=C(Nc1ccc(F)cc1)Nc1ccc2c(c1)[C@H]1C[C@@H](CC(=O)N3CCOCC3)O[C@@H](CO)[C@H]1O2	none (no result: Glyco luc inh)
COc1ccc(NC(=O)N2CC(=O)N3[C@@H](CO)[C@H](c4ccc(/C=C/c5ccccc5)cc4)[C@@H]3C2)cc1	none (no result: Env fusion inh, Glyco luc inh, FN deposition inh)
COc1ccc(C(=O)/C=C/c2ccccc2)c(OC)c1	none (no result: Env fusion inh, PAX8 inh HTS, FN deposition inh)
CCOc1ccc(C(=O)O/N=C(\N)c2ccccn2)cc1	Env fusion inh 63, PAX8 inh HTS 128, EWS-Fli block 81
C[C@]12CCCC(=O)N1CCc1c2[nH]c2ccccc12	none (no result: Glyco luc inh, FN deposition inh)
C#CCN(C[C@@H]1[C@@H](OC(=O)Nc2cccs2)[C@@H](OC(=O)Nc2cccs2)C[C@H](C(=O)OC)[C@@H]1C(=O)OC)S(=O)(=O)c1ccc(C)cc1	none (no result: Glyco luc inh)
Cc1ccc(S(=O)(=O)NCC[C@H]2CC[C@@H](NC(=O)CCN3CCCCC3)[C@@H](CO)O2)cc1	none (no result: Glyco luc inh)
C[C@H](CO)N1C[C@H](C)[C@H](CN(C)Cc2ccc(-c3ccccc3)cc2)Oc2ccc(NC(=O)Cc3ccccc3)cc2CC1=O	PAX8 inh HTS 66 (no result: Glyco luc inh, FN deposition inh)
CC(C)C[C@@H](CN1CCCC1CN1C(=S)NC[C@@H]1Cc1ccc(O)cc1)N1C[C@H](Cc2ccc(O)cc2)N(CCc2ccccc2)C1=S (stereo not given in full)	PAX8 inh HTS 71 (no result: FN deposition inh)
COc1ccc(C(=O)c2ccc(Cl)c([N+](=O)[O-])c2)cc1	PAX8 inh HTS 107.7
C[C@@H]1CN([C@H](C)CO)C(=O)Cc2cc(NC(=O)C3CCCCC3)ccc2O[C@H]1CN(C)Cc1ccc(Cl)c(Cl)c1	none (no result: Glyco luc inh)
O=C(c1cccc(F)c1)N1CC2(C1)[C@H](c1ccccc1)[C@H](CO)N2C(=O)C1CCC1	none (no result: Env fusion inh, Glyco luc inh, PAX8 inh HTS)
CCOc1ccc(CCN2C(=S)N([C@@H](Cc3ccc(O)cc3)CN3CCC[C@@H]3CN3C(=S)NC[C@@H]3CC(C)C)C[C@@H]2Cc2ccc(O)cc2)cc1	Env fusion inh 67, PAX8 inh HTS 98 (no result: FN deposition inh)
Cn1c(Cc2ccccc2)nnc1SCC(=O)N1CCN(c2ccccc2)CC1	none (no result: Env fusion inh, PAX8 inh HTS, MLL AF4-AF9 inh, FN deposition inh, EWS-Fli block)
CN(C(=O)COC(=O)/C=C/c1ccc2ccccc2n1)c1c(N)n(Cc2ccccc2)c(=O)[nH]c1=O	PAX8 inh HTS 86
CC(=O)Nc1ccc(NC(=O)COc2ccc(-c3ccc(C#N)cc3)cc2)cc1	none
C[C@@H]1CCCCO[C@H](CN(C)Cc2ccc(C(=O)O)cc2)[C@@H](C)CN([C@@H](C)CO)C(=O)c2cc(NS(=O)(=O)c3cccs3)ccc2O1	none (no result: Glyco luc inh, FN deposition inh)
CC[C@@H]1CC=C[C@H]2[C@H]1C(=O)N(Cc1ccccc1)[C@H]2c1ccc(C(F)(F)F)cc1	Env fusion inh 57
CC1CCN(C2=C(NS(=O)(=O)c3ccc(Cl)cc3)C(=O)c3ccccc3C2=O)CC1	none
O=C(NCc1ccncc1)[C@@H]1N[C@@H]2c3ccc(/C=C/c4ccccc4)c(=O)n3C[C@@H]2[C@H]1CO	none (no result: Env fusion inh, Glyco luc inh, FN deposition inh)
O=C(CN1CCOCC1)NCC[C@H]1CC[C@@H](NC(=O)Nc2ccc(C(F)(F)F)cc2)[C@@H](CO)O1	none (no result: Glyco luc inh)
COc1cc(OC)c2c(-c3ccccc3)cc(=O)oc2c1C(CCN1CCCC(C)C1)c1ccc2c(c1)OCO2 (stereo not given)	MLL AF4-AF9 inh 31.9
CCN(CC)c1ccc(/C=N/Nc2nc(C)cc(=O)[nH]2)c(O)c1	PAX8 inh HTS 75
COc1ccc(C(=O)Nc2ccc3c(c2)OC[C@H](C)N(C(C)=O)C[C@H](C)[C@H](OC)CN(C)C3=O)cc1	none (no result: Env fusion inh, Glyco luc inh, PAX8 inh HTS)
C[C@@H]1CCCCO[C@H](CN(C)CC2CCCCC2)[C@H](C)CN([C@@H](C)CO)C(=O)c2cc(NS(=O)(=O)c3ccc(Cl)cc3)ccc2O1	PAX8 inh HTS 104, EWS-Fli block 65 (no result: Glyco luc inh, MLL AF4-AF9 inh, FN deposition inh)

Assay outcomes: PubChem BioAssay, Broad Institute
